Experimental data from ChEMBL document CHEMBL4602714, “Strategic Incorporation of Polarity in Heme-Displacing Inhibitors of Indoleamine-2,3-dioxygenase-1 (IDO1)” (ACS Med Chem Lett, 2020).

How the values were obtained:
[1] = Unbound intrinsic clearance in human hepatocytes incubated for 120 mins by LC-MS/MS analysis; format: ADME, cell-based, Hepatocyte; settings: 2 h
[2] = Unbound intrinsic clearance in rat hepatocytes incubated for 120 mins by LC-MS/MS analysis; format: ADME, cell-based, Hepatocyte; settings: 2 h
[3] = Intrinsic clearance in Wistar Han rat at 0.5 mg/kg, iv or 1 mg/kg, po by LC-MS/MS analysis; format: ADME, organism-based; settings: in vivo
Outline: (§1)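 Rat 2 × 2 PK: IV arm at 0.5 mg/kg (1 mL/kg) and PO arm at 1 mg/kg (2 mL/kg), both in DMSO/PEG400/H2O 20/60/20. Reported values are the geometric mean of n = 2 or more.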

[4] = Unbound volume of distribution in Wistar Han rat at 0.5 mg/kg, iv or 1 mg/kg, po by LC-MS/MS analysis; format: ADME, organism-based; settings: in vivo; outline: as §1
[5] = MRT in Wistar Han rat at 0.5 mg/kg, iv or 1 mg/kg, po by LC-MS/MS analysis; format: ADME, organism-based; settings: in vivo; outline: as §1
[6] = Intrinsic clearance in Wistar Han rat at 0.05 mg/kg, iv administered using cassette dosing by LC-MS/MS analysis; format: ADME, organism-based; settings: in vivo
Outline: (§2)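 Rat cassette PK: single IV dose of 0.05 mg/kg at 1 mL/kg, vehicle DMSO/PEG400/H2O 20/60/20, animals fasted. Reported values are the geometric mean of n = 2 or more.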

[7] = Unbound volume of distribution in Wistar Han rat at 0.05 mg/kg, iv administered using cassette dosing by LC-MS/MS analysis; format: ADME, organism-based; settings: in vivo; outline: as §2
[8] = MRT in Wistar Han rat at 0.05 mg/kg, iv administered using cassette dosing by LC-MS/MS analysis; format: ADME, organism-based; settings: in vivo; outline: as §2
[9] = Volume of distribution in Wistar Han rat at 0.05 mg/kg, iv administered using cassette dosing by LC-MS/MS analysis; format: ADME, organism-based; settings: in vivo; outline: as §2
[10] = Drug metabolism in rat liver microsomes assessed as oxidation of n-propyl group at 30 uM incubated up to 45 mins in presence of NADPH by MetID based LC/MS analysis; format: ADME, Microsome; settings: 0.75 h
[11] = Drug metabolism in human liver microsomes assessed as oxidation of n-propyl group at 30 uM incubated up to 45 mins in presence of NADPH by MetID based LC/MS analysis; format: ADME, Microsome; settings: 0.75 h
[12] = Drug metabolism in human hepatocytes assessed as oxidation of n-propyl group with aryl amide bond cleavage at 30 uM incubated up to 90 mins in presence of NADPH by MetID based LC/MS analysis; format: ADME, cell-based, Hepatocyte; settings: 1.5 h
[13] = Clearance in Wistar Han rat at 0.05 mg/kg, iv administered using cassette dosing by LC-MS/MS analysis; format: ADME, organism-based; settings: in vivo; outline: as §2
[14] = Unbound clearance in Wistar Han rat at 0.05 mg/kg, iv administered using cassette dosing by LC-MS/MS analysis; format: ADME, organism-based; settings: in vivo; outline: as §2

Row | Structure (SMILES) | CL free [1] | CL free [2] | CL [6] | Vdu [7] | MRT [8] | further results
1 | O=C(Nc1ccc(C2(C(=O)Nc3ccc(Cl)nc3)CCC2)cc1)c1cccc(Cl)c1 | 1900 mL/min/kg | 500 mL/min/kg | – | – | – | –
2 | CCCNC(=O)C1(c2ccc(NC(=O)c3ccc(F)c(C)c3)cc2)CCC1 | 560 mL/min/kg | 6200 mL/min/kg | – | – | – | –
3 | O=C(Nc1ccc(C2(C(=O)NC3CCOCC3)CCC2)cc1)c1cccc(Cl)c1 | 390 mL/min/kg | 1700 mL/min/kg | – | – | – | –
4 | CCCNC(=O)C1(c2ccc(NC(=O)c3cccc(Cl)c3)cc2)CCC1 | 870 mL/min/kg | 7200 mL/min/kg | – | 180 L/kg | 0.7 h | Vd [9]: 4.9 L/kg; Drug metabolism [10]: Metabolite_Detected; Drug metabolism [11]: Metabolite_Detected; Drug metabolism [12]: Metabolite_Detected; clearance [13]: 110 mL/min/kg; CL free [14]: 4100 mL/min/kg

Second part, led by results:

Row | CL free [1] | CL free [2] | CL [6] | Vdu [7] | MRT [8] | Structure (SMILES) | further results
5 | 1300 mL/min/kg | 830 mL/min/kg | – | – | – | O=C(Nc1ccc(C2(C(=O)Nc3ccc(F)cc3)CCC2)cn1)c1cccc(Cl)c1 | CL [3]: 4500 mL/min/kg; Vdu [4]: 2200 L/kg; MRT [5]: 5 h
6 | 350 mL/min/kg | < 280 mL/min/kg | 590 mL/min/kg | 99 L/kg | 3.2 h | O=C(Nc1ccc([C@]2(C(=O)Nc3ccc(F)cc3)C[C@@H](O)C2)cc1)c1cccc(Cl)c1 | –
7 | 2000 mL/min/kg | 2000 mL/min/kg | 6000 mL/min/kg | 1100 L/kg | 4.3 h | O=C(Nc1ccc(C2(C(=O)Nc3ccc(F)cc3)CCC2)cc1)c1cccc(Cl)c1 | –
8 | 420 mL/min/kg | 250 mL/min/kg | 1600 mL/min/kg | 420 L/kg | 4.8 h | O=C(Nc1ccc(C2(C(=O)Nc3ccc(F)cc3)COC2)cc1)c1cccc(Cl)c1 | –
9 | < 44 mL/min/kg | < 84 mL/min/kg | – | – | 3.2 h | O=C(Nc1ccc(C2(C(=O)Nc3ccc(F)cc3)COC2)nc1)c1cccc(Cl)c1 | –
